In ChEMBL document CHEMBL4715838, “Novel diosgenin derivatives containing 1,3,4-oxadiazole/thiadiazole moieties as potential antitumor agents: Design, synthesis and cytotoxic evaluation” (Eur J Med Chem, 2020):
Calls of active or inactive are those of the source. The rule behind the calls is not given here.

Tests used:
HepG2 [1] = test: Cytotoxicity against human HepG2 cells assessed as reduction in cell viability measured after 48 hrs by MTT assay; assay type: functional, cell-based; settings: HepG2, 48 h
Method in brief: (§1)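 Cells in DMEM with 10% FBS, penicillin/streptomycin, 37 °C, 5% CO2. Seeded at 5×10^3 per well directly into medium holding graded concentrations of sample and incubated 48 h. MTT (5 mg/mL in PBS) added for 4 h, medium replaced with DMSO, absorbance read at 492 nm. IC50 taken as the concentration giving 50% inhibition of proliferation; three replicates, means ± SD.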

A549 [2] = test: Cytotoxicity against human A549 cells assessed as reduction in cell viability measured after 48 hrs by MTT assay; assay type: functional, cell-based; settings: A549, 48 h; method in brief: as §1
MCF7 = test: Cytotoxicity against human MCF7 cells assessed as reduction in cell viability measured after 48 hrs by MTT assay; assay type: functional, cell-based; settings: MCF7, 48 h; method in brief: as §1
HCT-116 = test: Cytotoxicity against human HCT-116 cells assessed as reduction in cell viability measured after 48 hrs by MTT assay; assay type: functional, cell-based; settings: HCT-116, 48 h; method in brief: as §1
GES1 = test: Cytotoxicity against human GES1 cells assessed as reduction in cell viability measured after 48 hrs by MTT assay; assay type: cell-based; settings: GES1, 48 h; method in brief: as §1
A549 [3] = test: Induction of apoptosis in human A549 cells assessed as cell rounding at 15 to 30 uM measured after 48 hrs by phase contrast microscopic analysis; assay type: functional, cell-based; settings: dose 15-30 µM
Method in brief: (§2)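 A549 seeded at 2×10^5 cells/well and allowed to settle 24 h. Then exposed 48 h to test compound (15 or 30 μM) or diosgenin (30 μM); controls received 0.1% DMSO. Cell shape examined by phase contrast microscopy.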

A549 [4] = test: Induction of apoptosis in human A549 cells assessed as cell shrinkage at 15 to 30 uM measured after 48 hrs by phase contrast microscopic analysis; assay type: functional, cell-based; settings: dose 15-30 µM; method in brief: as §2
A549 [5] = test: Induction of apoptosis in human A549 cells assessed as membrane blebbing at 15 to 30 uM measured after 48 hrs by phase contrast microscopic analysis; assay type: functional, cell-based; settings: dose 15-30 µM; method in brief: as §2
A549 [6] = test: Induction of apoptosis in human A549 cells assessed as formation of apoptotic bodies at 15 to 30 uM measured after 48 hrs by phase contrast microscopic analysis; assay type: functional, cell-based; settings: dose 15-30 µM; method in brief: as §2
A549 [7] = test: Induction of apoptosis in human A549 cells assessed as chromatin condensation at 15 to 30 uM measured after 48 hrs by DAPI staining based fluorescence microscopic analysis; assay type: functional, cell-based; settings: dose 15-30 µM
Method in brief: (§3)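 A549 plated at 2×10^5 cells/well and grown 24 h. Treated 48 h with test compound (15 or 30 μM) or diosgenin (30 μM); vehicle control 0.1% DMSO. Fixed in 4% formaldehyde 1 h at 4 °C, stained with 5 μM DAPI for 10 min at 37 °C in the dark, and viewed by fluorescence microscopy.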

A549 [8] = test: Induction of apoptosis in human A549 cells assessed as nuclear fragmentation at 15 to 30 uM measured after 48 hrs by DAPI staining based fluorescence microscopic analysis; assay type: functional, cell-based; settings: dose 15-30 µM; method in brief: as §3
A549 [9] = test: Induction of apoptosis in human A549 cells assessed as early apoptotic cells at 15 uM after 48 hrs by AnnexinV-FITC/propidium iodide staining based flow cytometry analysis (reference value: 0.5 to 2.3 %); assay type: functional
A549 [10] = test: Induction of apoptosis in human A549 cells assessed as late apoptotic cells at 15 uM after 48 hrs by AnnexinV-FITC/propidium iodide staining based flow cytometry analysis (reference value: 1 to 3.1 %); assay type: functional
A549 [11] = test: Induction of apoptosis in human A549 cells assessed as early apoptotic cells at 30 uM after 48 hrs by AnnexinV-FITC/propidium iodide staining based flow cytometry analysis (reference value: 0.5 to 2.3 %); assay type: functional
A549 [12] = test: Induction of apoptosis in human A549 cells assessed as late apoptotic cells at 30 uM after 48 hrs by AnnexinV-FITC/propidium iodide staining based flow cytometry analysis (reference value: 1 to 3.1 %); assay type: functional
A549 [13] = test: Induction of apoptosis in human A549 cells assessed as increase in cleaved caspase 3 expression at 7.5 to 30 uM by Western blot analysis; assay type: functional, cell-based; settings: dose 7.5-30 µM
Method in brief: (§4)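 A549 treated with compound (0, 7.5, 15, 30 μM) or diosgenin (0, 15, 30 μM), lysed in RIPA and boiled 10 min. 30 μg protein run on 10% SDS-PAGE, blotted to nitrocellulose, blocked in 5% BSA. Primary antibodies used at 1:1000, HRP secondary at 1:5000 for 2 h, ECL detection. β-actin served as loading control.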

A549 [14] = test: Induction of apoptosis in human A549 cells assessed as increase in cleaved caspase 9 expression at 7.5 to 30 uM by Western blot analysis; assay type: functional, cell-based; settings: dose 7.5-30 µM; method in brief: as §4
A549 [15] = test: Induction of apoptosis in human A549 cells assessed as increase in cleaved PARP expression at 7.5 to 30 uM by Western blot analysis; assay type: functional, cell-based; settings: dose 7.5-30 µM; method in brief: as §4
A549 [16] = test: Induction of mitochondrial depolarization in human A549 cells assessed as increase in depolarized cell population measured after 48 hrs by JC1 dye based flow cytometry; assay type: functional; settings: dose 15-30 µM
A549 [17] = test: Induction of mitochondrial depolarization in human A549 cells assessed as depolarized cell population at 15 uM measured after 48 hrs by JC1 dye based flow cytometry (reference value: 0.4%); assay type: functional
A549 [18] = test: Induction of mitochondrial depolarization in human A549 cells assessed as depolarized cell population at 30 uM measured after 48 hrs by JC1 dye based flow cytometry (reference value: 0.4%); assay type: functional
A549 [19] = test: Induction of apoptosis in human A549 cells assessed as increase in Bax expression by Western blot analysis; assay type: functional, cell-based; settings: dose 7.5-30 µM; method in brief: as §4
A549 [20] = test: Induction of apoptosis in human A549 cells assessed as decrease in Bcl-2 expression by Western blot analysis; assay type: functional, cell-based; settings: dose 7.5-30 µM; method in brief: as §4
A549 [21] = test: Induction of apoptosis in human A549 cells assessed as increase in cyto-c expression by Western blot analysis; assay type: functional, cell-based; settings: dose 7.5-30 µM; method in brief: as §4
HepG2 [22] = test: Potency index, ratio of diosgenin IC50 to test compound IC50 for cytotoxicity against human HepG2 cells assessed as reduction in cell viability; assay type: functional
A549 [23] = test: Potency index, ratio of diosgenin IC50 to test compound IC50 for cytotoxicity against human A549 cells assessed as reduction in cell viability; assay type: functional

In the case of `CC(=O)O[C@H]1CC[C@@]2(C)C(=CC[C@H]3[C@@H]4C[C@@H]5O[C@H](CC[C@H](C)c6nnc(-c7cccnc7)s6)[C@@H](C)[C@@H]5[C@@]4(C)CC[C@@H]32)C1`, the IC50 (HepG2 [1]) is reported as 11.7 µM, the IC50 (A549 [2]) is reported as 3.93 µM and the IC50 (MCF7) is reported as > 100 µM. The IC50 (HCT-116) was 29.6 µM, the IC50 (GES1) was 420 µM and the Activity (A549 [3]) was “Active”. For the same compound, the Activity (A549 [4]) was “Active”, the Activity (A549 [5]) was “Active” and the Activity (A549 [6]) was “Active”. For the same compound, the Activity (A549 [7]) was “Active”, the Activity (A549 [8]) was “Active” and the Activity (A549 [9]) was 21%. For the same compound, the Activity (A549 [10]) was 15.1%, the Activity (A549 [11]) was 60% and the Activity (A549 [12]) was 21.3%. The Activity (A549 [13]) was “Active”, the Activity (A549 [14]) was “Active” and the Activity (A549 [15]) was “Active”. For the same compound, the Activity (A549 [16]) was “Dose-dependent effect”, the Activity (A549 [17]) was 7.5% and the Activity (A549 [18]) was 26%. The Activity (A549 [19]) was “Dose-dependent effect”, the Activity (A549 [20]) was “Dose-dependent effect” and the Activity (A549 [21]) was “Dose-dependent effect”. The “Ratio IC50” value (HepG2 [22]) was 2.9 and the “Ratio IC50” value (A549 [23]) was 6.7.
